Common to all, as to type: functional
For one experiment, the system named is Escherichia coli. The experiment can be described thus: In vitro minimum inhibitory concentration against growth of Escherichia coli Vogel. The method in brief: (§1)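 Tube serial dilution. Cultures grown overnight at 37 °C in tryptose phosphate broth or brain heart infusion broth. Compound stock of 1000 μg/mL (as free acid) made in minimal 0.5 N NaOH, then diluted in distilled water. Dilutions were mixed 1:1 with culture to a final 1×10^5 cells/mL and incubated 18–20 h at 37 °C. MIC = lowest concentration with no visible growth.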

The nature of experiment [1]: Antibacterial activity in mice after intraperitoneal administration with 0.5 mL of Escherichia coli Vogel inoculum. As to conditions: sc. The method in brief:
(§2)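 Female ICR mice (18-20 g) infected intraperitoneally with 0.5 mL of E. coli Vogel (grown in brain heart infusion broth, suspended in saline) at 1.9×10^7 cells/mL. Compound as free acid dissolved in dilute NaOH and diluted with water, given once (0.5 mL) sc or po at 0.5 h postinfection. Groups of 10 mice at four or five dose levels, with nonmedicated controls. Deaths recorded daily for 7 days; PD50 by probit analysis.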

In another experiment the test system is Klebsiella pneumoniae. The experiment can be described thus: In vitro minimum inhibitory concentration against growth of Klebsiella pneumoniae strain 39645. The method in brief:
(§3)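 Tube serial dilution. Stocks at 1000 μg/mL (free acid) were made in minimal 0.5 N NaOH and diluted in distilled water. Cultures were grown overnight at 37 °C in tryptose phosphate or brain heart infusion broth. Final inoculum was 1×10^5 cells/mL, incubated 18–20 h at 37 °C. MIC was the lowest concentration preventing visible growth.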

For another experiment, the system named is Mus musculus. The experiment can be described thus: Compound was evaluated for antibacterial activity in mice after peroral administration with 0.5 mL of Escherichia coli Vogel inoculum. The settings on record: po, read-out: PD50. The method in brief:
as §2

The test system of another experiment is Pseudomonas aeruginosa. In words: In vitro minimum inhibitory concentration against growth of Pseudomonas aeruginosa MGH-2. The method in brief: as §1
The subject of another experiment is Staphylococcus aureus. The experiment can be described thus: In vitro minimum inhibitory concentration against growth of Staphylococcus aureus Smith. An outline of the steps: as §3

Structures are written as SMILES. In brackets after ≈: the same amount, converted by molar mass.

Consider `CCN1CCN(c2cc3c(cc2F)c(=O)c(C(=O)O)cn3NC)CC1`, for which, in the experiment on Escherichia coli, the MIC (in general, the least concentration at which growth counts as inhibited) was 0.5 mg/L (≈ 1.44 µM).
In the experiment with Escherichia coli, `CNn1cc(C(=O)O)c(=O)c2cc(F)c(N3CCC(O)CC3)cc21` showed a minimal inhibitory concentration (MIC) of 1.95 mg/L (≈ 5.82 µM).
In turn, `CCNn1cc(C(=O)O)c(=O)c2cc(F)c(N3CCN(C)CC3)cc21` registered an MIC in the experiment on Escherichia coli of 0.5 mg/L (≈ 1.44 µM).
Consider `CN1CCN(c2cc3c(cc2F)c(=O)c(C(=O)O)cn3N(C)C)CC1`, for which the MIC in the experiment on Escherichia coli is 0.5 mg/L (≈ 1.44 µM). For the same molecule, the PD50 in experiment [1] was determined as 1.6 mg/kg.
In the case of `CCn1cc(C(=O)O)c(=O)c2cc(F)c(N3CCN(C)CC3)cc21` [PEFLOXACIN], the MIC against Escherichia coli was determined as 0.25 mg/L (≈ 0.75 µM); in the experiment on Klebsiella pneumoniae, 0.5 mg/L (≈ 1.5 µM); against Pseudomonas aeruginosa it was 1 mg/L (≈ 3 µM); against Staphylococcus aureus it was 1 mg/L (≈ 3 µM). In experiment [1], this molecule returned a PD50 of 0.5 mg/kg. Moreover, in the experiment with Mus musculus, the ED50 came out at 1.1 mg/kg.
Consider `CCCNn1cc(C(=O)O)c(=O)c2cc(F)c(N3CCN(C)CC3)cc21`, for which the lowest concentration to inhibit growth in the experiment on Escherichia coli (MIC) was 1.95 mg/L (≈ 5.38 µM). For the same molecule, the PD50 in experiment [1] turned out to be 33 mg/kg.
In the same order, the values of `CNn1cc(C(=O)O)c(=O)c2cc(F)c(N3CC[N+](C)([O-])CC3)cc21` are 15.6 mg/L (≈ 44.5 µM) and 9.4 mg/kg.
`CNn1cc(C(=O)O)c(=O)c2cc(F)c(N3CCCN(C)CC3)cc21.Cl` returned a minimal inhibitory concentration (MIC) against Escherichia coli of 1.95 mg/L. Further, the PD50 in experiment [1] is 5.5 mg/kg.
The molecule `CNn1cc(C(=O)O)c(=O)c2cc(F)c(N3CCSCC3)cc21` came in with a minimal inhibitory concentration (MIC) in the experiment with Escherichia coli of 0.5 mg/L (≈ 1.48 µM).
As to `CNn1cc(C(=O)O)c(=O)c2cc(F)c(N3CCN(C(C)C)CC3)cc21`, the lowest concentration to inhibit growth with Escherichia coli (MIC) was 0.5 mg/L (≈ 1.38 µM). This molecule also registered a PD50 in experiment [1] of 1.5 mg/kg.
In the same order, the values of `CNn1cc(C(=O)O)c(=O)c2cc(F)c(N3CCOCC3)cc21` are 0.5 mg/L (≈ 1.56 µM) and 16.6 mg/kg.
Take `CNn1cc(C(=O)O)c(=O)c2cc(F)c(N3CCCC3)cc21`: the minimum inhibitory concentration (MIC) in the experiment on Escherichia coli was found to be 1 mg/L (≈ 3.28 µM).
With `CCn1cc(C(=O)O)c(=O)c2cc(F)c(N3CCNCC3)cc21` [NORFLOXACIN], the minimum inhibitory concentration (MIC) against Escherichia coli worked out at 0.5 mg/L (≈ 1.57 µM); against Klebsiella pneumoniae it was 0.5 mg/L (≈ 1.57 µM); against Pseudomonas aeruginosa, 1 mg/L (≈ 3.13 µM); in the experiment with Staphylococcus aureus it was 1.95 mg/L (≈ 6.11 µM). The PD50 in experiment [1] was determined as 0.3 mg/kg. In addition, in the experiment on Mus musculus, the ED50 was 5.9 mg/kg.
For the molecule `CNn1cc(C(=O)O)c(=O)c2cc(F)c(N3CCNCC3)cc21`, the MIC in the experiment with Escherichia coli was 1 mg/L (≈ 3.12 µM); against Klebsiella pneumoniae, 1 mg/L (≈ 3.12 µM); in the experiment with Pseudomonas aeruginosa it was 1 mg/L (≈ 3.12 µM); in the experiment with Staphylococcus aureus it was 1.95 mg/L (≈ 6.09 µM). In addition, the PD50 in experiment [1] came to 0.3 mg/kg. The ED50 in the experiment with Mus musculus worked out at 6.4 mg/kg.
As for `CNn1cc(C(=O)O)c(=O)c2cc(F)c(N3CCN(C)CC3)cc21` [AMIFLOXACIN], the MIC was found to be 0.25 mg/L (≈ 0.748 µM) against Escherichia coli, 0.25 mg/L (≈ 0.748 µM) in the experiment on Klebsiella pneumoniae, 1 mg/L (≈ 2.99 µM) against Pseudomonas aeruginosa and 1 mg/L (≈ 2.99 µM) against Staphylococcus aureus. In addition, the ED50 with Mus musculus worked out at 1 mg/kg.
`CCCN1CCN(c2cc3c(cc2F)c(=O)c(C(=O)O)cn3NC)CC1` yielded an MIC in the experiment with Escherichia coli of 0.25 mg/L (≈ 0.69 µM). For the same molecule, the PD50 in experiment [1] was 14.2 mg/kg.
`CCOC(=O)c1cn(NC)c2cc(N3CCN(C)CC3)c(F)cc2c1=O.CS(=O)(=O)O` showed a minimum inhibitory concentration (MIC) with Escherichia coli of 62.5 mg/L.
In the experiment on Escherichia coli, `CN1CCN(c2cc3c(cc2F)c(=O)c(C(=O)O)cn3N)CC1` displayed an MIC of 1.95 mg/L (≈ 6.09 µM). Further, the PD50 in experiment [1] is 2.9 mg/kg.
On the same counts, the results for `CNn1cc(C(=O)O)c(=O)c2cc(F)c(N3CCN(C(C)=O)CC3)cc21` are 15.6 mg/L (≈ 43.1 µM) and 109 mg/kg.
`CNn1cc(C(=O)O)c(=O)c2cc(F)c(N3CCC(O)C3)cc21` (configuration not stated): the MIC with Escherichia coli came out at 1 mg/L (≈ 3.11 µM).
`CNn1cc(C(=O)O)c(=O)c2cc(F)c(N3CCCNCC3)cc21.Cl`: the PD50 in experiment [1] came out at 2.8 mg/kg.
On to `CNn1cc(C(=O)O)c(=O)c2cc(F)c(N3CCCC(O)C3)cc21` (configuration not stated), for which, in experiment [1], the PD50 was determined as 41 mg/kg.
`C=CCNn1cc(C(=O)O)c(=O)c2cc(F)c(N3CCN(C)CC3)cc21` came in with a minimum inhibitory concentration (MIC) in the experiment on Escherichia coli of 1 mg/L (≈ 2.77 µM). The molecule also showed a PD50 in experiment [1] of 19 mg/kg.

For the origin of these results see ChEMBL document CHEMBL1122812, “Novel amino-substituted 3-quinolinecarboxylic acid antibacterial agents: synthesis and structure-activity relationships” (1984).
